Laboratory results published in ChEMBL document CHEMBL1151705, “Novel azalides derived from 16-membered macrolides. Part II: Isolation of the linear 9-formylcarboxylic acid and its sequential macrocyclization with an amino alcohol or an azidoamine” (2008).
Converted amounts (≈) assume the structure as drawn.

What was measured:
Type in all cases: functional
[1] = tested on: Streptococcus pneumoniae; assay: Antimicrobial activity against Streptococcus pneumoniae 8 expressing inducible ermB after 20 hrs by agar dilution method
Procedure, shortened: (§1)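 Streptococci, H. influenzae and M. catarrhalis were precultured on blood agar plates. Suspensions of about 10⁶ CFU/ml were inoculated onto sensitivity disk agar supplemented with 5% horse blood and incubated at 37 °C for 20 h. MIC was read as the lowest drug concentration with no visible growth.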

[2] = tested on: Streptococcus pneumoniae; assay: Antimicrobial activity against Streptococcus pneumoniae 9 expressing mefA after 20 hrs by agar dilution method; procedure, shortened: as §1
[3] = tested on: Streptococcus pneumoniae; assay: Antimicrobial activity against Streptococcus pneumoniae 10 expressing mefA after 20 hrs by agar dilution method; procedure, shortened: as §1
[4] = tested on: Streptococcus pyogenes; assay: Antimicrobial activity against drug-susceptible Streptococcus pyogenes 1 after 20 hrs by agar dilution method; procedure, shortened: as §1
[5] = tested on: Streptococcus pyogenes; assay: Antimicrobial activity against Streptococcus pyogenes 2 constitutively expressing ermB after 20 hrs by agar dilution method; procedure, shortened: as §1
[6] = tested on: Streptococcus pyogenes; assay: Antimicrobial activity against Streptococcus pyogenes 3 expressing mefA after 20 hrs by agar dilution method; procedure, shortened: as §1
[7] = tested on: Moraxella catarrhalis; assay: Antimicrobial activity against drug-susceptible Moraxella catarrhalis 1 after 20 hrs by agar dilution method; procedure, shortened: as §1
[8] = tested on: Moraxella catarrhalis; assay: Antimicrobial activity against drug-susceptible Moraxella catarrhalis 2 after 20 hrs by agar dilution method; settings: Moraxella catarrhalis, 20 h; read-out: MIC; procedure, shortened: as §1
[9] = tested on: Haemophilus influenzae; assay: Antimicrobial activity against drug-susceptible Haemophilus influenzae 1 after 20 hrs by agar dilution method; settings: Haemophilus influenzae, 20 h; read-out: MIC; procedure, shortened: as §1
[10] = tested on: Haemophilus influenzae; assay: Antimicrobial activity against drug-susceptible Haemophilus influenzae 2 after 20 hrs by agar dilution method; settings: Haemophilus influenzae, 20 h; read-out: MIC; procedure, shortened: as §1
[11] = tested on: Haemophilus influenzae; assay: Antimicrobial activity against drug-susceptible Haemophilus influenzae 3 after 20 hrs by agar dilution method; settings: Haemophilus influenzae, 20 h; read-out: MIC; procedure, shortened: as §1
[12] = tested on: Haemophilus influenzae; assay: Antimicrobial activity against drug-susceptible Haemophilus influenzae 4 after 20 hrs by agar dilution method; procedure, shortened: as §1
[13] = tested on: Staphylococcus aureus; assay: Antimicrobial activity against drug-susceptible Staphylococcus aureus 209P JC-1 after 20 hrs by agar dilution method; settings: Staphylococcus aureus, 209P, 20 h; read-out: MIC
Procedure, shortened: (§2)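 Agar dilution MIC. S. aureus seed culture was grown in sensitivity test broth. Cell suspension (about 10⁶ CFU/ml) was inoculated onto sensitivity disk agar with 5% horse blood and incubated at 37 °C for 20 h. MIC was the lowest drug concentration that prevented visible growth.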

[14] = tested on: Staphylococcus aureus; assay: Antimicrobial activity against drug-susceptible Staphylococcus aureus 2 after 20 hrs by agar dilution method; settings: Staphylococcus aureus, 20 h; read-out: MIC; procedure, shortened: as §2
[15] = tested on: Staphylococcus aureus; assay: Antimicrobial activity against drug-susceptible Staphylococcus aureus 3 after 20 hrs by agar dilution method; settings: Staphylococcus aureus, 20 h; read-out: MIC; procedure, shortened: as §2
[16] = tested on: Staphylococcus aureus; assay: Antimicrobial activity against Staphylococcus aureus 4 constitutively expressing ermA after 20 hrs by agar dilution method; procedure, shortened: as §2
[17] = tested on: Staphylococcus aureus; assay: Antimicrobial activity against Staphylococcus aureus 5 expressing inducible ermB after 20 hrs by agar dilution method; settings: Staphylococcus aureus, 20 h; read-out: MIC; procedure, shortened: as §2
[18] = tested on: Streptococcus pneumoniae; assay: Antimicrobial activity against drug-susceptible Streptococcus pneumoniae DP1 Type1 after 20 hrs by agar dilution method; procedure, shortened: as §1
[19] = tested on: Streptococcus pneumoniae; assay: Antimicrobial activity against drug-susceptible Streptococcus pneumoniae 2 after 20 hrs by agar dilution method; settings: Streptococcus pneumoniae, 20 h; read-out: MIC; procedure, shortened: as §1
[20] = tested on: Streptococcus pneumoniae; assay: Antimicrobial activity against drug-susceptible Streptococcus pneumoniae 3 after 20 hrs by agar dilution method; settings: Streptococcus pneumoniae, 20 h; read-out: MIC; procedure, shortened: as §1
[21] = tested on: Streptococcus pneumoniae; assay: Antimicrobial activity against Streptococcus pneumoniae 4 constitutively expressing ermB after 20 hrs by agar dilution method; settings: Streptococcus pneumoniae, 20 h; read-out: MIC; procedure, shortened: as §1
[22] = tested on: Streptococcus pneumoniae; assay: Antimicrobial activity against Streptococcus pneumoniae 5 constitutively expressing ermB/mefA after 20 hrs by agar dilution method; settings: Streptococcus pneumoniae, 20 h; read-out: MIC; procedure, shortened: as §1
[23] = tested on: Streptococcus pneumoniae; assay: Antimicrobial activity against Streptococcus pneumoniae 6 constitutively expressing ermB after 20 hrs by agar dilution method; settings: Streptococcus pneumoniae, 20 h; read-out: MIC; procedure, shortened: as §1
[24] = tested on: Streptococcus pneumoniae; assay: Antimicrobial activity against Streptococcus pneumoniae 7 expressing inducible ermB after 20 hrs by agar dilution method; procedure, shortened: as §1
[25] = tested on: Staphylococcus aureus; assay: Antimicrobial activity against Staphylococcus aureus 6 expressing inducible ermB after 20 hrs by agar dilution method; procedure, shortened: as §2
[26] = Streptococcus pneumoniae, 20 h, read-out: MIC
[27] = Streptococcus pyogenes, 20 h, read-out: MIC
[28] = Haemophilus influenzae, 20 h, read-out: MIC
[29] = Moraxella catarrhalis, 20 h, read-out: MIC

MIC [1] [µg/mL] | MIC [3, 26] [µg/mL] | MIC [4, 27] [µg/mL] | MIC [5] [µg/mL] | MIC [8] [µg/mL] | MIC [9] [µg/mL] | MIC [10] [µg/mL] | MIC [11] [µg/mL] | MIC [12, 28] [µg/mL] | MIC [13] [µg/mL] | MIC [14] [µg/mL] | MIC [15] [µg/mL] | MIC [16] [µg/mL] | MIC [17] [µg/mL] | MIC [19] [µg/mL] | MIC [20] [µg/mL] | MIC [21] [µg/mL] | MIC [22] [µg/mL] | MIC [23] [µg/mL] | MIC [25] [µg/mL] | also measured | Compound
64 | 0.06 | 0.13 | > 128 | 2 | 32 | 1 | 8 | 16 | 0.5 | 1 | 0.25 | > 128 | 0.5 | 0.06 | 0.06 | > 128 | > 128 | > 128 | 0.5 | MIC [2, 26]: 0.06 µg/mL; MIC [6, 27]: 0.5 µg/mL; MIC [7]: 2 µg/mL; MIC [18, 26]: 0.03 µg/mL; MIC [24, 26]: 16 µg/mL | CCOC(=O)[C@H]1[C@H](C)O[C@@H](O[C@H]2[C@H](N(C)C)[C@@H](O)[C@H](O[C@H]3[C@@H](CC=O)C[C@@H](C)[C@@H](O)CN(C)CCC(CCCc4cnc5ccccc5c4)NC(=O)C[C@@H](OC(=O)CC)[C@@H]3OC)O[C@@H]2C)C[C@@]1(C)O (mixture of isomers)
32 (≈ 32.9 µM) | 0.13 (≈ 0.134 µM) | 0.25 (≈ 0.257 µM) | > 128 | 2 (≈ 2.06 µM) | 32 (≈ 32.9 µM) | 2 (≈ 2.06 µM) | 16 (≈ 16.5 µM) | 16 (≈ 16.5 µM) | 0.5 (≈ 0.515 µM) | 1 (≈ 1.03 µM) | 0.25 (≈ 0.257 µM) | > 128 | 0.5 (≈ 0.515 µM) | 0.13 (≈ 0.134 µM) | 0.13 (≈ 0.134 µM) | > 128 | > 128 | > 128 | 1 (≈ 1.03 µM) | MIC [2]: 0.13 µg/mL (≈ 0.134 µM); MIC [6]: 1 µg/mL (≈ 1.03 µM); MIC [7]: 2 µg/mL (≈ 2.06 µM); MIC [18]: 0.06 µg/mL (≈ 0.0618 µM); MIC [24]: 32 µg/mL (≈ 32.9 µM) | CCOC(=O)[C@H]1[C@H](C)O[C@@H](O[C@H]2[C@H](N(C)C)[C@@H](O)[C@H](O[C@H]3[C@@H](CC=O)C[C@@H](C)[C@@H](O)CN(C)CCC(C/C=C/c4cnc5ccccc5c4)NC(=O)C[C@@H](OC(=O)CC)[C@@H]3OC)O[C@@H]2C)C[C@@]1(C)O (stereo in doubt; form 1)
 | 0.03 (≈ 0.0304 µM) | 0.06 (≈ 0.0608 µM) | > 128 | 1 (≈ 1.01 µM) | 32 (≈ 32.4 µM) | 2 (≈ 2.03 µM) | 8 (≈ 8.11 µM) | 8 (≈ 8.11 µM) | 0.5 (≈ 0.507 µM) | 1 (≈ 1.01 µM) | 0.25 (≈ 0.253 µM) | > 128 | 0.25 (≈ 0.253 µM) | 0.03 (≈ 0.0304 µM) | 0.03 (≈ 0.0304 µM) | 128 (≈ 130 µM) | 128 (≈ 130 µM) | 128 (≈ 130 µM) | 0.5 (≈ 0.507 µM) | MIC [1, 26]: 8 µg/mL (≈ 8.11 µM); MIC [2, 26]: 0.06 µg/mL (≈ 0.0608 µM); MIC [6, 27]: 0.5 µg/mL (≈ 0.507 µM); MIC [7, 29]: 1 µg/mL (≈ 1.01 µM); MIC [18, 26]: 0.015 µg/mL (≈ 0.0152 µM); MIC [24, 26]: 8 µg/mL (≈ 8.11 µM) | CCOC(=O)[C@H]1[C@H](C)O[C@@H](O[C@H]2[C@H](N(C)C)[C@@H](O)[C@H](O[C@H]3[C@@H](CC=O)C[C@@H](C)[C@@H](O)CN(C)CCC[C@H](C/C=C/c4cnc5ccccc5c4)OC(=O)C[C@@H](OC(=O)CC)[C@@H]3OC)O[C@@H]2C)C[C@@]1(C)O
1 (≈ 1.01 µM) |  |  | > 128 | 1 (≈ 1.01 µM) | 32 (≈ 32.4 µM) | 2 (≈ 2.03 µM) | 8 (≈ 8.11 µM) |  | 0.13 (≈ 0.132 µM) | 0.25 (≈ 0.253 µM) | 0.13 (≈ 0.132 µM) | > 128 | 0.13 (≈ 0.132 µM) | 0.03 (≈ 0.0304 µM) | 0.015 (≈ 0.0152 µM) | 128 (≈ 130 µM) | 128 (≈ 130 µM) | 128 (≈ 130 µM) | 0.25 (≈ 0.253 µM) | MIC [2]: 0.015 µg/mL (≈ 0.0152 µM); MIC [3]: 0.015 µg/mL (≈ 0.0152 µM); MIC [4]: 0.03 µg/mL (≈ 0.0304 µM); MIC [6]: 0.13 µg/mL (≈ 0.132 µM); MIC [7, 29]: 1 µg/mL (≈ 1.01 µM); MIC [12]: 4 µg/mL (≈ 4.06 µM); MIC [18, 26]: < 0.008 µg/mL; MIC [24]: 1 µg/mL (≈ 1.01 µM) | CCOC(=O)[C@H]1[C@H](C)O[C@@H](O[C@H]2[C@H](N(C)C)[C@@H](O)[C@H](O[C@H]3[C@@H](CC=O)C[C@@H](C)[C@@H](O)CN(C)CC(/C=C/Cc4cnc5ccccc5c4)CCOC(=O)C[C@@H](OC(=O)CC)[C@@H]3OC)O[C@@H]2C)C[C@@]1(C)O (stereo in doubt; form 1)
